An excerpt weighted towards active compounds, which were near 1.5% of everything screened.
EBI2 block: EBI2 (human) antagonism; P32249; EBI2 beta-arrestin recruitment, luminescence, 7a,25-OHC stimulated; inhibition, % at 5 µM; 360,000 tested, 0.81% active; AID 651636; in the data active means inhibition above about 38%;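 further: enzyme fragment complementation signal reports receptor beta-arrestin coupling in cells; 0% = agonist plus DMSO wells and 100% = wells without agonist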
CCR6 antag: blocks CCL20-driven beta-arrestin recruitment at human CCR6; CHO-K1 CCR6 PathHunter beta-arrestin, luminescence, CCL20-stimulated; inhibition, % at 20 µM; P51684; 340,000 tested, 0.49% active;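 active means compounds whose inhibition of the agonist-driven luminescence signal at 20 µM reaches about 50%, limit read from the data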;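 further: cells stimulated with CCL20 at 14 nM final; plate controls were DMSO with CCL20 for no effect and DMSO without agonist for full effect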
Target sequence (P51684 whole entry, looked up): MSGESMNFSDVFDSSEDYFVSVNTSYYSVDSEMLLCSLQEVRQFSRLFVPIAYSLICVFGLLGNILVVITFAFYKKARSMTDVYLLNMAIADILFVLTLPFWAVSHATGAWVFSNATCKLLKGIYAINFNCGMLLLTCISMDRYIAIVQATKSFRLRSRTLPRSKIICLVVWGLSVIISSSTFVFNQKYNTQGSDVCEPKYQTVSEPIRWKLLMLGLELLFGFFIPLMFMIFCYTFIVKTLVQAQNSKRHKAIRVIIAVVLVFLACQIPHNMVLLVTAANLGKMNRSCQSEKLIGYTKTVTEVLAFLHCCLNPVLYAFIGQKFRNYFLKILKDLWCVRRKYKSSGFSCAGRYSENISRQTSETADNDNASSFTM
APJ antagonist: APJ receptor antagonism. CHO-K1 APJ beta-arrestin complementation, luminescence. inhibition, % at 20 µM. 330,000 tested, 0.32% active. AID 2521;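 active means inhibition above about 40% at 20 µM, limit read from the data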;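 further: cells challenged with 10 nM apelin-13 agonist together with compound; plate controls were apelin-13 plus DMSO wells for no effect and DMSO wells lacking apelin-13 for full effect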
CXCR6 inh: inhibitors of human CXCR6 receptor. O00574. CHO-K1 PathHunter CXCR6 beta-arrestin, luminescence. inhibition, % at 20 µM. 360,000 tested, 0.36% active; in the data active means inhibition above about 34%, passing the limit was not always enough;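 further: antagonist mode with CXCL16 agonist at 10 nM final; 0% = 10 nM CXCL16 with DMSO and 100% = unstimulated wells without agonist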
Target sequence (O00574 whole entry, looked up): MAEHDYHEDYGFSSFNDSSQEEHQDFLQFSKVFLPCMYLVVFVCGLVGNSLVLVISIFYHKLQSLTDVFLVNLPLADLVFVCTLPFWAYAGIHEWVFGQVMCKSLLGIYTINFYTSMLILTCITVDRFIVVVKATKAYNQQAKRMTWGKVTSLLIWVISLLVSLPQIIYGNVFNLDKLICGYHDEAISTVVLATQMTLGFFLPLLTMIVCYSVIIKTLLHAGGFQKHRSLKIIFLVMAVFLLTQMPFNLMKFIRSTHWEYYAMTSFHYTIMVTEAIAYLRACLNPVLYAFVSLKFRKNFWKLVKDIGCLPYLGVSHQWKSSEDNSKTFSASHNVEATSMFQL
APJ agonist: APJ receptor agonism; P35414; CHO-K1 APJ PathHunter beta-arrestin, luminescence; 0% DMSO wells, 100% apelin; activation, % at 20 µM; 330,000 tested, 0.11% active;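 active means activation more than six SD over the plate average, tested at 20 µM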;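 further: 0% = DMSO alone and 100% = apelin-13 at 10 nM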
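Assay system: engineered CHO-K1 APJ arrestin reporter cells; Amount: 1000 CHO-K1 reporter cells seeded per well; Dosing: one dose, 20 µM compound, 1% DMSO; Times: compound stimulation 90 min at 25 °C, detection 60 min; Measured by: luminescent beta-gal fragment complementation, chemiluminescent substrate; Read-out: APJ–arrestin association signal; Controls: DMSO vs Apelin-13 10 nM.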
EBI2 conf: EBI2 (human) antagonism, single concentration confirmation; shares compounds with EBI2 block; EBI2 beta-arrestin luminescence, 7a,25-OHC antagonism; inhibition, % at 5 µM; 2,400 tested, 29% active; AID 651997;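 active means inhibition of at least 50%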
EBI2 agonist: activates EBI2, counter-screen for EBI2 antagonists | shares compounds with EBI2 block | EBI2-expressing cells, agonist mode, luminescence, 60 min; 0% vehicle, 100% 7α,25-dihydroxycholesterol control | activation, % at 5 µM | 2,400 tested, under 10 active | AID 652000;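 active means activation of at least 50%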
bGal cs: beta-galactosidase inhibition counter-screen. shares compounds with EBI2 block. purified beta-galactosidase, luminescent Galacton Star, 15 min. inhibition, % at 5 µM. 2,400 tested, 1% active;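 active means replicate-average signal at least 3 plate SD below neutral wells, shown as high inhibition, flagging enzyme-inhibiting false positives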;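 further: 0% = DMSO wells with enzyme and 100% = wells lacking enzyme; higher means stronger loss of beta-gal luminescence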
An asterisk follows results filed as active; · = not tested or not shown.

SMILES	EBI2 block	CCR6 antag	APJ antagonist	CXCR6 inh	APJ agonist	EBI2 conf	EBI2 agonist	bGal cs
Cc1cccc(NCc2ccc(O)c3ncccc23)c1C	-7.7	0.9	-1.5	-0.5	-4.1	·	·	·
COc1ccccc1N1CCN(C(=O)/C=C/c2cccs2)CC1	47.6*	-9.9	-0.2	-8.2	-4.0	41.4	1.9	1.4
CSc1ccc(CN2CCC2(C)C(=O)NC2CCc3ccccc32)cc1 (stereo not given)	19.8	·	·	-0.7	·	·	·	·
COc1ccc(-n2cc(-c3ccc(Cl)cc3)[nH]c2=S)cc1	90.7*	-4.7	-32.7	-18.1	-0.4	72.3*	0.9	8.1
O=C(c1ccco1)N1CCN(CC(O)COc2ccc(Br)cc2)CC1 (stereo not given)	51.0*	2.3	9.4	0.1	-3.3	3.3	-1.8	-5.6
CCCC1NC(=O)c2cc3ccccc3cc2-n2c1nc1ccc(C)cc1c2=O (stereo not given)	57.3*	·	·	-7.5	·	43.5	2.1	7.2
O=C1N=c2ccccc2=C1c1sc(Nc2cccc(O)c2)nc1O	6.2	33.9	33.5	19.5	-4.4	·	·	·
C=C1C(=O)O[C@@H]2[C@H]1CC[C@H](C)[C@]1(O)CCC(=O)[C@@]21C	-2.3	4.8	8.5	-6.3	-3.9	·	·	·
COc1ccc(C(=O)/C=C/c2ccc(OC(=O)c3cc(OC)c(OC)c(OC)c3)cc2)cc1	45.0*	17.0	-8.4	2.7	-2.0	10.4	0.7	7.6
COc1ccccc1/C=C\C(=O)NCC(=O)N/N=C/c1cccc(OC)c1O	-1.6	6.0	1.5	3.5	2.0	·	·	·
C/C(=N\Nc1nc2ccccc2nc1C)c1ccccc1O	7.0	12.8	13.0	2.7	-1.4	·	·	·
COc1ccc(Nc2nc(OC)nc(OC)n2)cc1	-5.4	18.9	7.9	-8.1	1.3	·	·	·
Cc1cn([C@H]2C[C@H](O)[C@@H](/C=C/C(=O)NCCC(C)C)O2)c(=O)[nH]c1=O	0.4	·	·	-1.5	·	·	·	·
CCN1C(=O)c2ccc(C(=O)NCc3ccc4c(c3)OCO4)cc2C1=O	7.9	-6.0	0.8	-3.2	0.0	·	·	·
CC(C)(C)c1ccc(C(=S)N2CCN(c3ccccc3)CC2)cc1	58.5*	17.3	20.3	6.5	-1.7	46.5	-2.3	-10.7
O=C(/C=C/c1cccs1)N1CCN(c2ccc(F)cc2)CC1	54.9*	22.4	16.9	4.9	2.0	36.3	1.2	6.8
COCCN1C(=O)c2cc(C(=O)Nc3ccc(C)c(F)c3)ccc2C1Nc1ccc(C)c(F)c1 (stereo not given)	86.4*	-2.9	-6.1	-10.3	3.9	64.8*	-0.8	-14.1
COc1cc(/C=C2\CCC(C)C3=C(c4cc(OC)c(OC)c(OC)c4)C(C#N)=C(N)OC32)cc(OC)c1OC (stereo not given)	45.0*	17.2	·	3.2	·	20.4	0.2	9.7
COC(=O)[C@]12CCCCC=C1N(Cc1ccco1)C(=O)[C@H](CC(=O)N1CCCCC1)C2	-5.7	·	·	-2.2	·	·	·	·
COc1cccc(-c2cc3nc(NCCN4CCCC4)n(C)c(=O)c3s2)c1	-5.3	·	·	-4.6	·	·	·	·
O=S1(=O)N[C@H](Cc2ccccc2)COc2cccc(N3CCN(Cc4ccccc4F)CC3)c21	5.7	·	·	3.1	·	·	·	·
O=C(O)c1ccc(-n2nc(C(F)(F)F)c3c2CCCC3)cc1	-0.9	2.9	0.9	3.8	-3.9	·	·	·
CC(=O)N1Cc2cc(C(=O)NCC(F)(F)F)nc(-c3cccc(-c4cccnc4)c3)c2[C@@H]1CCO	6.9	·	·	-4.7	·	·	·	·
CN1CCN(C(c2ccc(C(F)(F)F)cc2)c2cc(Cl)c3cccnc3c2O)CC1 (stereo not given)	·	·	12.9	·	-3.2	·	·	·
CC1(C(=O)Nc2ccc3[nH]ncc3c2)CCN1C(=O)CC(c1ccccc1)c1ccccc1 (stereo not given)	47.6*	·	·	7.7	·	13.1	-0.4	-11.0
SMILES	EBI2 block	CCR6 antag	APJ antagonist	CXCR6 inh	APJ agonist	EBI2 conf	EBI2 agonist	bGal cs
Cc1ccc(P(=O)(O)c2ccc(C)cc2)cc1	-0.9	3.1	3.0	3.0	2.1	·	·	·
COc1ccc(OCC(=O)N2CCN(c3cccc(C(F)(F)F)c3)CC2)cc1	70.0*	22.4	6.0	10.1	7.2	51.3*	-1.9	-12.4
CCC1CCCCN1C(=S)Nc1ccc(OC(F)F)cc1 (stereo not given)	54.6*	10.1	-4.4	-5.3	-2.5	-0.4	0.2	2.0
COc1ccc(S(=O)(=O)N2CCC(C(=O)NCCc3c[nH]c4ccccc34)CC2)cc1	45.2*	1.3	1.2	-5.9	-1.3	18.4	-0.2	9.1
OC[C@@H]1CN(Cc2ccc(-c3ccccc3)cc2)C[C@H](n2cnc3c(NC4CC4)ncnc32)O1	65.3*	·	·	-4.0	·	64.7*	-1.6	-11.2
CCCc1c(C(=O)N/N=C/c2c[nH]c3ccccc23)nnn1-c1nonc1N	42.8*	·	·	-5.4	·	35.8	-0.3	-17.7
COc1ccc(CN2C(=O)CCC2(C)c2nnnn2-c2ccc3c(c2)OCCO3)cc1OC (stereo not given)	-13.1	·	·	-11.5	·	·	·	·
CC(C)C(C(=O)NCc1ccccc1)N1CCN(C(=O)C2CCCO2)CC1 (stereo not given)	-1.9	·	·	·	·	·	·	·
O=C(NCc1ccccc1)C(C1CC1)n1c(Cc2cc(F)cc(F)c2)nc2ccccc21 (stereo not given)	6.9	·	·	·	·	·	·	·
COc1cc(/C=C/C(=O)NCC2CCCCC2)cc(OC)c1OC	51.7*	3.7	-28.3	10.4	1.8	40.2	-1.5	-19.3
Cc1ccc(NC(=O)c2cc(N3C(=O)CCC3=O)ccc2N2CCOCC2)cc1	-3.4	12.8	-3.6	2.9	-1.5	·	·	·
COc1ccc(Cl)cc1/C=C/c1ccc2cccc(O)c2n1	-6.4	38.4	39.5	18.7	-7.0	·	·	·
O=C(Cc1cccc(NC(=O)C2CCCN(C(=O)CCc3ccccc3)C2)c1)Nc1cccc(C(=O)N2CCCCC2)c1 (stereo not given)	5.1	-0.2	·	0.4	·	·	·	·
Cc1ccc(CNC(=O)C2CCN(C(=O)Nc3ccc(C)cc3)CC2)cc1	61.6*	12.5	3.5	1.8	-2.9	28.8	0.2	10.0
O=C(Nc1ccc(-c2csc(Nc3cccc(C(F)(F)F)c3)n2)cc1)c1ccccc1	20.1	-7.8	-12.7	1.3	0.9	·	·	·
CC(=O)c1cccc(-c2ccnc3c2CC(C(=O)NCc2cccs2)O3)c1 (stereo not given)	-0.3	·	·	-9.2	·	·	·	·
O=C(c1ccc(Br)cc1)N1CCN(S(=O)(=O)c2ccccc2)CC1	47.2*	20.0	-2.8	-0.1	0.4	38.7	-0.1	-11.5
